Values after ≈ are worked out from the molar mass of the structure shown.
What was measured:
[1] = system: Staphylococcus aureus; assay: Antimicrobial activity against intracellular hospital acquired methicillin-resistant Staphylococcus aureus ATCC 33591 activated infected in human THP-1 cells assessed as decrease in bacterial growth after 24 hrs at pH 7.4; assay type: functional, organism-based; conditions: ATCC 33591, THP-1, 24 h
In short: (§1)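 THP-1 cells activated by 24-h culture with phorbol myristate acetate 2 mg/liter, then infected like unactivated THP-1. Cloxacillin dose range in mg/liter for 24 h. CFU per mg cell protein relative to the original inoculum, n = 3. Emin and Emax extrapolated from a Hill fit (slope 1), with EC50 as total drug; static concentration by graphical interpolation.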

[2] = system: Staphylococcus aureus; assay: Antimicrobial activity against intracellular hospital acquired methicillin-resistant Staphylococcus aureus ATCC 33591 infected in activated human THP-1 cells assessed as increase in bacterial count from original inoculum at low compound concentration after 24 hrs at pH 7.4; assay type: functional; in short: as §1
[3] = system: Staphylococcus aureus; assay: Bacteriostatic activity against hospital acquired methicillin-resistant and vancomycin-intermediate Staphylococcus aureus NRS126 infected in human THP-1 cells assessed as decrease in bacterial growth after 24 hrs at pH 5.5; assay type: functional
In short: (§2)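 Human THP-1 macrophages infected with each S. aureus strain. Cloxacillin added extracellularly at about 0.01× to 100× the broth MIC measured at pH 5.5, with gentamicin 0.5 mg/liter to stop extracellular growth. Incubated 24 h. CFU counted per mg cell protein as change from the post-phagocytosis inoculum, n = 3. Emin, Emax and EC50 from a Hill fit; static concentration by graphical interpolation.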

[4] = system: Staphylococcus aureus; assay: Antimicrobial activity against intracellular hospital acquired methicillin-resistant Staphylococcus aureus ATCC 33591 infected in human keratinocytes assessed as decrease in bacterial growth after 24 hrs at pH 7.4; assay type: functional, organism-based; conditions: ATCC 33591, 24 h
In short: (§3)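 Primary human skin keratinocytes or Calu-3 bronchial epithelial cells, given an inoculum of 5 × 10⁷ to 1 × 10⁸ bacteria/ml and 2 h for internalization. Post-phagocytosis load 1.5 × 10⁶ to 3.0 × 10⁶ CFU per mg cell protein. Cloxacillin dose range in mg/liter for 24 h, n = 3. Hill-derived Emin, Emax and EC50; static concentration interpolated.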

[5] = system: Staphylococcus aureus; assay: Antimicrobial activity against hospital acquired methicillin-resistant Staphylococcus aureus HMC546 by broth microdilution method at pH 5.5; assay type: functional
[6] = system: Staphylococcus aureus; assay: Antimicrobial activity against animal acquired methicillin-resistant Staphylococcus aureus N7112046 by broth microdilution method at pH 5.5; assay type: functional
[7] = system: Staphylococcus aureus; assay: (§4) Antimicrobial activity against Panton-valentine leukocidin positive community acquired methicillin-resistant Staphylococcus aureus NRS192 obtained from patient with pneumonia and septic arthritis infected in human THP-1 cells assessed as decrease in bacterial count from original inoculum at high compound concentration after 24 hrs at pH 5.5; assay type: functional
In short: (§5)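 Bacteria phagocytosed by unactivated human THP-1 macrophages, then incubated 24 h with extracellular antibiotic at about 0.01× to 100× the pH 5.5 broth MIC. CFU per mg cell protein counted against the original inoculum, n = 3. A Hill-equation fit (slope factor 1) gave Emin and Emax, extrapolated to infinitely low and high concentration, and EC50. Static concentration was graphically interpolated.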

[8] = system: Staphylococcus aureus; assay: Antimicrobial activity against beta-lactamase negative methicillin-susceptible Staphylococcus aureus ATCC 25923 by broth microdilution method at pH 7.4; assay type: functional
[9] = system: Staphylococcus aureus; assay: Antimicrobial activity against Panton-valentine leukocidin positive community acquired methicillin-resistant Staphylococcus aureus N4042228 by broth microdilution method at pH 5.5; assay type: functional
[10] = system: Staphylococcus aureus; assay: Antimicrobial activity against Panton-valentine leukocidin positive community acquired methicillin-resistant Staphylococcus aureus N4042228 infected in human THP-1 cells assessed as increase in bacterial count from original inoculum at low compound concentration after 24 hrs at pH 5.5; assay type: functional; in short: as §5
[11] = system: Staphylococcus aureus; assay: Antimicrobial activity against Panton-valentine leukocidin positive community acquired methicillin-resistant Staphylococcus aureus NRS192 obtained from patient with pneumonia and septic arthritis by broth microdilution method at pH 5.5; assay type: functional
[12] = system: Staphylococcus aureus; assay: Bacteriostatic activity against intracellular hospital acquired methicillin-resistant Staphylococcus aureus ATCC 33591 infected in activated human THP-1 cells assessed as decrease in bacterial growth after 24 hrs at pH 7.4; assay type: functional; in short: as §1
[13] = system: Staphylococcus aureus; assay: Antimicrobial activity against intracellular beta-lactamase negative methicillin-susceptible Staphylococcus aureus ATCC 25923 infected in human keratinocytes assessed as decrease in bacterial growth after 24 hrs at pH 7.4; assay type: functional, organism-based; conditions: ATCC 25923, 24 h; in short: as §3
[14] = system: Staphylococcus aureus; assay: (§6) Antimicrobial activity against hospital acquired methicillin-resistant and vancomycin-intermediate Staphylococcus aureus NRS18 obtained from wound, skin and soft tissue infection of patient infected in human THP-1 cells assessed as decrease in bacterial growth after 24 hrs at pH 5.5; assay type: functional, organism-based; conditions: NRS18, THP-1, 24 h; in short: as §5
[15] = system: Staphylococcus aureus; assay: Bacteriostatic activity against Panton-valentine leukocidin positive community acquired methicillin-resistant Staphylococcus aureus N4042228 infected in human THP-1 cells assessed as decrease in bacterial growth after 24 hrs at pH 5.5; assay type: functional; in short: as §2
[16] = system: Staphylococcus aureus; assay: Antimicrobial activity against intracellular hospital acquired methicillin-resistant Staphylococcus aureus ATCC 33591 infected in human keratinocytes assessed as decrease in bacterial count from original inoculum at high compound concentration after 24 hrs at pH 7.4; assay type: functional; in short: as §3
[17] = system: Staphylococcus aureus; assay: Antimicrobial activity against hospital acquired methicillin-resistant Staphylococcus aureus ATCC 33591 infected in human THP-1 cells assessed as increase in bacterial count from original inoculum at low compound concentration after 24 hrs at pH 5.5; assay type: functional; in short: as §5
[18] = system: Staphylococcus aureus; assay: as §6, with “VRS2” for “NRS18”, “count from original inoculum at high compound concentration” for “growth”; assay type: functional; in short: as §2
[19] = system: Staphylococcus aureus; assay: Bacteriostatic activity against hospital acquired methicillin-resistant and vancomycin-intermediate Staphylococcus aureus NRS18 infected in human THP-1 cells assessed as decrease in bacterial growth after 24 hrs at pH 5.5; assay type: functional; in short: as §2
[20] = system: Staphylococcus aureus; assay: Bacteriostatic activity against Panton-valentine leukocidin positive community acquired methicillin-resistant Staphylococcus aureus N4090440 infected in human THP-1 cells assessed as decrease in bacterial growth after 24 hrs at pH 5.5; assay type: functional; in short: as §2
[21] = system: Staphylococcus aureus; assay: Antimicrobial activity against hospital acquired methicillin-resistant Staphylococcus aureus ATCC 33591 by broth microdilution method at pH 5.5; assay type: functional
[22] = system: Staphylococcus aureus; assay: Antimicrobial activity against Panton-valentine leukocidin positive community acquired methicillin-resistant Staphylococcus aureus N4042228 infected in human THP-1 cells assessed as decrease in bacterial count from original inoculum at high compound concentration after 24 hrs at pH 5.5; assay type: functional; in short: as §5
[23] = system: Staphylococcus aureus; assay: Antimicrobial activity against hospital acquired methicillin-resistant Staphylococcus aureus ATCC 33591 infected in human THP-1 cells assessed as decrease in bacterial count from original inoculum at high compound concentration after 24 hrs at pH 7.4; assay type: functional
[24] = system: Staphylococcus aureus; assay: Antimicrobial activity against Panton-valentine leukocidin positive community acquired methicillin-resistant Staphylococcus aureus N4042228 infected in human THP-1 cells assessed as decrease in bacterial growth after 24 hrs at pH 5.5; assay type: functional, organism-based; conditions: N4042228, THP-1, 24 h; in short: as §5
[25] = system: Staphylococcus aureus; assay: as §4, with “increase” for “decrease”, “low” for “high”; assay type: functional; in short: as §5

Cc1onc(-c2ccccc2Cl)c1C(=O)N[C@@H]1C(=O)N2[C@@H]1SC(C)(C)[C@@H]2C(=O)O [CLOXACILLIN]
EC50 [1]: 0.32 µg/mL (≈ 0.734 µM)
log10cfu [2]: 2.15
Activity [3]: 20.9 ×MIC
EC50 [4]: 0.39 µg/mL (≈ 0.895 µM)
MIC [5]: 0.25 µg/mL (≈ 0.574 µM)
MIC [6]: 0.125 µg/mL (≈ 0.287 µM)
log10cfu [7]: 0.68
MIC [8]: 0.125 µg/mL (≈ 0.287 µM)
MIC [9]: 0.03 µg/mL (≈ 0.0688 µM)
log10cfu [10]: 2.68
MIC [11]: 0.06 µg/mL (≈ 0.138 µM)
Activity [12]: 1 mg/L
EC50 [13]: 0.42 µg/mL (≈ 0.964 µM)
EC50 [14]: 3.96 ×MIC
Activity [15]: 45.7 ×MIC
log10cfu [16]: 0.6
log10cfu [17]: 2.27
log10cfu [18]: 0.78
Activity [19]: 14.1 ×MIC
Activity [20]: 17.4 ×MIC
MIC [21]: 0.06 µg/mL (≈ 0.138 µM)
log10cfu [22]: 0.63
log10cfu [23]: 0.55
EC50 [24]: 10.8 ×MIC
log10cfu [25]: 1.84

Reference: ChEMBL document CHEMBL1649111, “Restoration of susceptibility of intracellular methicillin-resistant Staphylococcus aureus to beta-lactams: comparison of strains, cells, and antibiotics” (Antimicrob Agents Chemother, 2008)
